Assay results of several laboratories.
Protocols differ between the studies behind these lines.
Cell line: MCF7
Read-out: cell growth or viability

Cc1ccc(S(=O)(=O)NN=Cc2cn(CCN3CCOCC3)c3ccccc23)cc1 — IC50 (MTT; 48 h): 61.1 µM
COc1cc2ncnc(Nc3ccc(F)c(Cl)c3)c2cc1NC(=O)N/N=C/CN1CCOCC1 — IC50 (MTT; 72 h): 7.43 µM
COC(=O)/C=C1\S/C(=N\C(=O)c2ccc3ccccc3c2)N(C2CCCCC2)C1=O — IC50 (48 h): 14.3 µM
CC(C)Cc1ccc(-c2nn(-c3ccc(S(C)(=O)=O)cc3)cc2/C=N/N=c2\[nH]c(-c3ccc(Br)cc3)cs2)cc1 — IC50 (MTT; 48 h): 8.26 µM
FC(F)(F)c1cccc(Nc2ncnc3ccc(-c4ccc5c(c4)OCO5)cc23)c1 — IC50 (MTT; 24 h): 6.74 µM
CSc1nc(NC(=S)NCCc2ccccc2)n(-c2ccc(C(=O)O)cc2)n1 — IC50 (MTT): 15.6 µM
c1cncc(-c2nc3ccccc3[nH]2)c1 — IC50 (MTT; 48 h): > 100 µM
c1ccc2cc(-c3nnc(NC4CCCCC4)[nH]3)ccc2c1 — IC50 (48 h): 1.75 µM
Cc1ccc(-c2csc(Nc3ccc4c(O)ncnc4c3)n2)cc1 — IC50 (MTT): 6.28 µM
CC[C@H](C)C(=O)O[C@H]1C[C@H](O)C=C2C=C[C@H](C)[C@H](CC[C@@H](O)C[C@@H](O)CC(=O)O)[C@H]21 — IC50 (SRB; 72 h): 98 µg/mL
CS(=O)(=O)c1ccc(-n2cc(/C=N/N=c3\[nH]c(-c4ccc(Br)cc4)cs3)c(-c3ccc(Br)cc3)n2)cc1 — IC50 (MTT; 48 h): 16.7 µM
Oc1ccc(Br)cc1-c1nc2ccccc2[nH]1 — IC50 (MTT; 48 h): 5.1 µM
COc1cc2ncnc(Nc3ccc(F)c(Cl)c3)c2cc1NC(=O)N/N=C/CN1CCN(C)CC1 — IC50 (MTT; 72 h): 8.76 µM
FC(F)(F)c1cccc(Nc2ncnc3ccc(Nc4ccccc4)cc23)c1 — IC50 (MTT; 24 h): 11.4 µM
COc1cc2c(Nc3ccc(NC(=O)c4ccccc4)cc3)ncnc2cc1OCCCN1CCOCC1 — IC50 (MTS; 48 h): 3.1 µM
Cc1ccc2nc(-c3ccc(Cl)c(Cl)c3)n(Cc3ccccc3)c2c1 — IC50 (MTT): 80.5 µM
Cc1ccc2c(Br)cc(Br)c(O)c2n1 — IC50 (MTT; 48 h): > 150 µM
COc1cc2ncnc(Nc3ccc(F)c(Cl)c3)c2cc1NC(=O)N/N=C/CN1CCCC1 — IC50 (MTT; 72 h): 7.53 µM
CC1(C)[C@@H](O)CC[C@]2(C)[C@H]3C(=O)C=C4[C@@H]5C[C@@](C)(C(=O)O)CC[C@]5(C)CC[C@@]4(C)[C@]3(C)CC[C@@H]12 — IC50 (MTT; 48 h): > 100 µM
Cc1ccc2c(Cl)cc(Cl)c(O)c2n1 — IC50 (MTT; 48 h): > 100 µM
C=CCn1c(-c2ccc([N+](=O)[O-])cc2)nc2ccc(C)cc21 — IC50 (MTT): 71.1 µM
O=C(N/N=C/c1cccn1CCN1CCCC1)Nc1cc2c(Nc3ccc(F)c(Cl)c3)ncnc2cc1O[C@H]1CCOC1 — IC50 (MTT; 72 h): 1.2 µM
O=C1Nc2c(C(F)(F)F)cccc2[C@@]1(c1ccc(O)cc1)c1ccc(OC(F)(F)F)cc1 — IC50 (resazurin; 72 h): 0.014 µM
Cc1ccc2nc(-c3cccc([N+](=O)[O-])c3)[nH]c2c1 — IC50 (MTT; 48 h): 19.2 µM
O=C(NC(=S)NCc1ccc(CNC(=S)NC(=O)c2ccc3ccccc3c2)cc1)c1ccc2ccccc2c1 — IC50 (48 h): 1.19 µM
O=C(N/N=C/c1cccn1CCCN1CCCCC1)Nc1cc2c(Nc3ccc(F)c(Cl)c3)ncnc2cc1O[C@H]1CCOC1 — IC50 (MTT; 72 h): 1.32 µM
CC(C)NCC(O)COc1cc2ccccc2cc1OCC(O)CNC(C)C (stereo not drawn) — IC50 (MTT; 72 h): > 75 µM
O=C(N/N=C/CN1CCCCC1)Nc1cc2c(Nc3ccc(F)c(Cl)c3)ncnc2cc1O[C@H]1CCOC1 — IC50 (MTT; 72 h): 1.53 µM
O=C(O)c1ccc(-n2nc(Oc3ccccc3)nc2/N=C/c2cc([N+](=O)[O-])ccc2O)cc1 — IC50 (MTT): 21.6 µM
Cc1ccc(-c2nn(-c3ccc(S(C)(=O)=O)cc3)cc2/C=N\N=c2/[nH]c(-c3ccc([N+](=O)[O-])cc3)cs2)cc1 — IC50 (MTT; 48 h): 36 µM
Cc1ccc2nc(-c3cccnc3)[nH]c2c1 — IC50 (MTT; 48 h): 51.1 µM
CC/C(=C(\c1ccc(O)cc1)c1ccc(OCCN(C)C)cc1)c1ccccc1 — IC50 (5 days): 4.22 µM
O=[N+]([O-])c1ccc(-c2csc(Nc3ccc4c(O)ncnc4c3)n2)cc1 — IC50 (MTT): 3.09 µM
Oc1cccc(-c2ccc3ncnc(Nc4cccc(C(F)(F)F)c4)c3c2)c1 — IC50 (MTT; 24 h): 18.1 µM
CCN(CC)CCCn1cccc1/C=N/NC(=O)Nc1cc2c(Nc3ccc(F)c(Cl)c3)ncnc2cc1O[C@H]1CCOC1 — IC50 (MTT; 72 h): 2.49 µM
O=S(=O)(NN=Cc1cn(CCN2CCOCC2)c2ccccc12)c1ccccc1 — IC50 (MTT; 48 h): 73.2 µM
CCOC(=O)/C=C1\S/C(=N\C(=O)c2ccc3ccccc3c2)N(C2CCCCC2)C1=O — IC50 (48 h): 14.9 µM
CCN(CC)CCn1cccc1/C=N/NC(=O)Nc1cc2c(Nc3ccc(F)c(Cl)c3)ncnc2cc1O[C@H]1CCOC1 — IC50 (MTT; 72 h): 1.28 µM
O=c1cc(-c2ccc(O)c(O)c2)oc2cc(O)cc(O)c12 — IC50 (WST-1; 48 h): 13.4 µM
Cc1ccc(O)c(/C=N/c2nc(Oc3ccccc3)nn2-c2ccc(C(=O)O)cc2)c1 — IC50 (MTT): 30.3 µM
COc1cccc2c1C(=O)c1c(O)c3c(c(O)c1C2=O)C[C@@](O)(C(=O)CO)C[C@@H]3O[C@H]1C[C@H](N)[C@H](O)[C@H](C)O1 — IC50 (MTT; 48 h): 0.964 µg/mL
CCOc1cc(OCC)cc(C(=O)O[C@@H]2CN3Cc4c(cc5c(c4OC)OCO5)[C@@]24C=C[C@H](OC)C[C@@H]34)c1 — IC50 (WST-1): 6.3 µM
CCCCc1ccc2[nH]c(NC(=O)OC)nc2c1 — IC50 (CCK-8; 72 h): 0.0996 µM
Oc1ccccc1-c1nc2ccccc2[nH]1 — IC50 (MTT; 48 h): > 100 µM
Cc1cc(C)n(-c2nc(Nc3ccc(Br)cc3)nc(N3CCOCC3)n2)n1 — IC50 (MTT; 72 h): 4.53 µM
COc1ccc(-c2csc(Nc3ccc4c(O)ncnc4c3)n2)cc1 — IC50 (MTT): 9.75 µM
c1ccc2[nH]c(-c3ccc4c(c3)OCO4)nc2c1 — IC50 (MTT; 48 h): > 100 µM
CCn1c(=N)c(C(=O)NCCOC)cc2c(=O)n3ccccc3nc21 — IC50 (MTT; 72 h): > 100 µM
